Test results: ChEMBL document CHEMBL1121573, “2-(Aminomethyl)phenols, a new class of saluretic agents. 1. Effects of nuclear substitution” (J Med Chem, 1980)

Columns and labels:
Rattus norvegicus [1] = experiment: Evaluated for salidiuretic activity measured as sodium ion excretion in Rat, administered orally at a dose of 50 mg/kg; type: functional, Urine; parameters: unit not given beside the values; conditions: route oral
Outline: (§1)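 Female Charles-River rats (150–170 g), overnight on sugar diet with water ad libitum. Compound dissolved in DMF, diluted with water containing Tween 80 (final 4% DMF), given po in 5.0 mL; concurrent vehicle placebo. Three rats per metabolism cage; 0–5 h urine analysed for Na+, K+, Cl-. Values: mequiv × 100 per cage, geometric means of three cages per dose; scored 0–6 by Na+.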

[2] = Compound administered orally at a dose of 5 mg/kg was evaluated for salidiuretic activity measured as sodium ion excretion in Rat; type: organism-based; parameters: dose 5 mg/kg; conditions: Urine; outline: as §1
Canis familiaris [3] = experiment: Compound administered intravenously at a dose of 5 mg/kg was evaluated for salidiuretic activity measured as sodium ion excretion in Dog; Value ranges from 800-899; type: ADME, organism-based, Canis lupus familiaris, Urine; parameters: dose 5 mg/kg, route intravenous; unit not given beside the values; conditions: in vivo, iv
Outline: (§2)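 Conditioned female mongrel dogs, postabsorptive, water-loaded (500 mL po) 1 h before sodium pentobarbital anesthesia (30 mg/kg iv). Bladder catheter; creatinine 4 g sc; phosphate–mannitol buffer pH 7.4 infused (3.0 mL/min) throughout. […] Urine Na+ measured; response scored 0–6.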

[4] = Evaluated for salidiuretic activity measured as sodium ion excretion in Rat, administered orally at a dose of 16.5 mg/kg; type: organism-based; parameters: dose 16.5 mg/kg; conditions: Urine; outline: as §1
Canis familiaris [5] = experiment: Salidiuretic activity in dog following i.v. dosing at 5 mg/kg; type: functional, Canis lupus familiaris, Urine; parameters: unit not given beside the values; conditions: route intravenous
Outline: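 Conditioned female mongrel dogs, postabsorptive, got a 500 mL oral water load 1 h before pentobarbital anesthesia (30 mg/kg iv). After replicate 15-min control collections, compound was given as an iv stat injection.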

Rattus norvegicus [6] = experiment: Compound administered orally at a dose of 81 mg/kg was evaluated for salidiuretic activity measured as sodium ion excretion in Rat; type: ADME, organism-based, Urine; parameters: dose 81 mg/kg, route oral; unit not given beside the values; conditions: in vivo, po; outline: as §1
Canis familiaris [7] = experiment: Compound administered intravenously at a dose of 5 mg/kg was evaluated for salidiuretic activity measured as sodium ion excretion in Dog; Value ranges from 100-249; type: ADME, organism-based, Canis lupus familiaris, Urine; parameters: dose 5 mg/kg, route intravenous; conditions: in vivo, iv; outline: as §2
Canis familiaris [8] = experiment: Compound administered intravenously was evaluated for salidiuretic activity measured as sodium ion excretion in Dog; Value ranges from 0-99; type: ADME, organism-based, Canis lupus familiaris, Urine; conditions: in vivo, iv; outline: as §2
Rattus norvegicus [9] = experiment: Compound administered orally at a dose of 1 mg/kg was evaluated for salidiuretic activity measured as sodium ion excretion in Rat; conditions: in vivo, po
Canis familiaris [10] = experiment: Compound administered intravenously was evaluated for salidiuretic activity measured as sodium ion excretion in Dog; Value ranges from 250-399; type: ADME, organism-based, Canis lupus familiaris, Urine; conditions: in vivo, iv; outline: as §2
Canis familiaris [11] = experiment: Compound administered intravenously at a dose of 5 mg/kg was evaluated for salidiuretic activity measured as sodium ion excretion in Dog; type: ADME, organism-based, Canis lupus familiaris, Urine; parameters: dose 5 mg/kg, route intravenous; conditions: in vivo, iv; outline: as §2
Canis familiaris [12] = experiment: Compound administered intravenously at a dose of 5 mg/kg was evaluated for salidiuretic activity measured as sodium ion excretion in Dog; Value ranges from 0-99; type: ADME, organism-based, Canis lupus familiaris, Urine; parameters: dose 5 mg/kg, route intravenous; conditions: in vivo, iv; outline: as §2

| Structure (SMILES) | Diuretic activity (Rattus norvegicus [1]) | Diuretic activity [2] | Diuretic activity [4] | Diuretic activity (Rattus norvegicus [6]) | other results |
| --- | --- | --- | --- | --- | --- |
| Cl.NCc1c(O)c(Cl)cc(Cl)c1F | 3.3 | 1.4 | 2.7 |  | Diuretic activity (Canis familiaris [3]): 800 |
| Cc1c(Cl)ccc(O)c1CN.Cl |  |  |  |  | Diuretic activity (Canis familiaris [5]): 250 |
| CCOC(=O)c1cc(I)c(O)c(CN)c1.Cl | 1.8 |  |  | 2.4 | Diuretic activity (Canis familiaris [5]): 250 |
| Br.Cc1c(O)c(CN)c(Cl)c(C)c1Cl | <0.2 |  |  | < 0.3 | Diuretic activity (Canis familiaris [7]): 100 |
| Cc1c(Cl)cc(CN)c(O)c1C.Cl |  |  |  |  | Diuretic activity (Canis familiaris [8]): 0 |
| Cl.NCc1cc(CN)c(Cl)c(Cl)c1O |  |  |  |  | Diuretic activity (Canis familiaris [8]): 0 |
| Cc1cc(Cl)cc(CN)c1O.Cl |  |  |  |  | Diuretic activity (Canis familiaris [7]): 100 |
| CCC(C)c1cc(Cl)c(O)c(CN)c1.Cl (stereo unspecified) | 3.6 | 2.6 | 3.3 |  | Diuretic activity (Canis familiaris [3]): 800; Diuretic activity (Rattus norvegicus [9]): 0.7 |
| CCCCCC(C)c1cc(C)c(O)c(CN)c1.Cl (stereo unspecified) |  |  |  |  | Diuretic activity (Canis familiaris [10]): 250 |
| CC(C)c1cc(Cl)c(O)c(CN)c1.Cl | 3.6 | 2.6 | 3.3 |  | Diuretic activity (Canis familiaris [11]): > 900; Diuretic activity (Rattus norvegicus [9]): 0.7 |
| Cc1c(Br)c(C)c(CN)c(O)c1Br.Cl | 3.3 | 1.4 | 2.7 |  | Diuretic activity (Canis familiaris [3]): 800 |
| COc1c(C(C)(C)C)cc(Cl)c(O)c1CN.Cl |  |  |  |  | Diuretic activity (Canis familiaris [10]): 250 |
| CC(C)Cc1cc(I)c(O)c(CN)c1.Cl | 1.2 | 0.3 | 0.5 | 1.5 | Diuretic activity (Canis familiaris [7]): 100 |
| Cc1c(C)c(C)c(CN)c(O)c1C.Cl | 2.4 | 0.5 | 1.4 | 2.9 | Diuretic activity (Canis familiaris [5]): 250 |
| COc1cc(Cl)c(Cl)c(CN)c1O.Cl | 1.2 | 0.3 | 0.5 | 1.5 | Diuretic activity (Canis familiaris [7]): 100 |
| CCCCc1ccc(O)c(CN)c1.Cl | <0.3 |  |  | < 0.3 | Diuretic activity (Canis familiaris [12]): 0 |
| CC(C)(C)c1cc(Br)c(O)c(CN)c1.Cl | 3.9 | 3.6 | 4.2 |  | Diuretic activity (Canis familiaris [11]): > 900; Diuretic activity (Rattus norvegicus [9]): 2.1 |
| Cl.NCc1c(O)c(Cl)cc(Cl)c1O | 1.2 | 0.3 | 0.5 | 1.5 | Diuretic activity (Canis familiaris [8]): 0 |
| COc1c(Cl)c(OC)c(CN)c(O)c1I.Cl | 3.3 | 1.4 | 2.7 |  | Diuretic activity (Canis familiaris [3]): 800 |
| CC(C)(C)c1cc(CN)c(O)c(C(C)(C)C)c1 |  |  |  |  | Diuretic activity (Canis familiaris [8]): 0 |
| CC(C)(C)c1cc(CN)c(O)c(Oc2ccc(Cl)cc2)c1.Cl | 1.8 | 0.4 | 0.6 | 2.4 | Diuretic activity (Canis familiaris [7]): 100 |
| COc1cc(C)cc(CN)c1O.Cl |  |  |  |  | Diuretic activity (Canis familiaris [7]): 100 |
| Cc1c(Cl)c(C)c(CN)c(O)c1CN.Cl.Cl | <0.2 |  |  | < 0.3 |  |

| Structure (SMILES) | Diuretic activity (Rattus norvegicus [1]) | Diuretic activity [2] | Diuretic activity [4] | Diuretic activity (Rattus norvegicus [6]) | other results |
| --- | --- | --- | --- | --- | --- |
| CC(=O)c1cc(C(C)(C)C)cc(CN)c1O.Cl |  |  |  |  | Diuretic activity (Canis familiaris [10]): 250 |
| Cc1cc(C)c(O)c(CN)c1C.Cl | 1.8 | 0.4 | 0.6 | 2.4 | Diuretic activity (Canis familiaris [5]): 250 |
| CC(C)(C)c1cc(O)c(CN)c(C(C)(C)C)c1.Cl |  |  |  |  | Diuretic activity (Canis familiaris [12]): 0 |
| CC(C)(C)c1c(Cl)cc(CN)c(O)c1Cl.Cl | 2.4 | 0.5 | 1.4 | 2.9 | Diuretic activity (Canis familiaris [5]): 250 |
| CCCc1ccc(O)c(CN)c1.Cl |  |  |  |  | Diuretic activity (Canis familiaris [5]): 250 |
| Cc1c(Cl)c(C(C)(C)C)c(Cl)c(O)c1CN.Cl | 2.4 | 0.5 | 1.4 | 2.9 |  |
| CCCc1cc(CN)c(O)c(OC)c1.Cl |  |  |  |  | Diuretic activity (Canis familiaris [5]): 250 |
| Cc1cc(O)c(CN)c(C)c1C.Cl |  |  |  |  | Diuretic activity (Canis familiaris [8]): 0 |
| CCCCc1cc(I)c(O)c(CN)c1.Cl | <0.2 |  |  | < 0.3 | Diuretic activity (Canis familiaris [7]): 100 |
| CC(C)(C)c1cc(F)c(O)c(CN)c1.Cl | 3.3 | 1.4 | 2.7 |  | Diuretic activity (Canis familiaris [11]): > 900 |
| Cc1cc(Cl)c(C)c(CN)c1O.Cl |  |  |  |  | Diuretic activity (Canis familiaris [8]): 0 |
| CCCc1cc(C(C)(C)C)cc(CN)c1O.Cl |  |  |  |  | Diuretic activity (Canis familiaris [8]): 0 |
| Cl.NCc1cc(Cl)cc(I)c1O | 1.8 | 0.4 | 0.6 | 2.4 | Diuretic activity (Canis familiaris [3]): 800 |
| CCC(C)c1cc(I)c(O)c(CN)c1.Cl (stereo unspecified) | 2.4 | 0.5 | 1.4 | 2.9 | Diuretic activity (Canis familiaris [11]): > 900 |
| Cl.NCc1cc(F)cc(Cl)c1O |  |  |  |  | Diuretic activity (Canis familiaris [12]): 0 |
| CCC(C)(C)c1cc(I)c(O)c(CN)c1.Cl | 2.4 | 0.5 | 1.4 | 2.9 | Diuretic activity (Canis familiaris [3]): 800 |
| Cc1cc(CN)c(O)c(C(C)(C)C)c1.Cl |  |  |  |  | Diuretic activity (Canis familiaris [7]): 100 |
| Cl.NCc1c(O)c(Cl)c(Cl)c(Cl)c1Cl | 3.3 | 1.4 | 2.7 |  | Diuretic activity (Canis familiaris [5]): 250 |
| CCCCc1cc(C)c(O)c(CN)c1.Cl |  |  |  |  | Diuretic activity (Canis familiaris [7]): 100 |
| COc1c(C(C)(C)C)cc(I)c(O)c1CN.Cl | 2.4 | 0.5 | 1.4 | 2.9 | Diuretic activity (Canis familiaris [3]): 800 |
| CC(C)(C)CC(C)(C)c1cc(Cl)c(O)c(CN)c1.Cl |  |  |  |  | Diuretic activity (Canis familiaris [8]): 0 |
| CCCc1cc(CN)c(O)c(CCC)c1.Cl |  |  |  |  | Diuretic activity (Canis familiaris [5]): 250 |
| Cl.NCc1cc(Cl)cc(F)c1O |  |  |  |  | Diuretic activity (Canis familiaris [5]): 250 |

| Structure (SMILES) | Diuretic activity (Rattus norvegicus [1]) | Diuretic activity [2] | Diuretic activity [4] | Diuretic activity (Rattus norvegicus [6]) | other results |
| --- | --- | --- | --- | --- | --- |
| C=C(CC)C(=O)c1ccc(OCC(=O)O)c(Cl)c1Cl [ETHACRYNIC ACID] | <0.3 |  |  | < 0.3 | Diuretic activity (Canis familiaris [11]): > 900 |
| Cc1cc(N)c(C)c(CN)c1O.Cl.Cl |  |  |  |  | Diuretic activity (Canis familiaris [8]): 0 |
| CCOc1cc(Cl)c(O)c(CN)c1.Cl |  |  |  |  | Diuretic activity (Canis familiaris [10]): 250 |
| CCc1cc(CN)c(O)c(CN)c1.Cl |  |  |  |  | Diuretic activity (Canis familiaris [12]): 0 |
| CC(C)(c1ccccc1)c1ccc(O)c(CN)c1.Cl |  |  |  |  | Diuretic activity (Canis familiaris [5]): 250 |
| CCc1cc(Cl)c(O)c(CN)c1.Cl | 3.3 | 1.4 | 2.7 |  | Diuretic activity (Canis familiaris [11]): > 900 |
| Cc1cc(Cl)c(Cl)c(CN)c1O.Cl |  |  |  |  | Diuretic activity (Canis familiaris [10]): 250 |
| Cc1c(Cl)c(C)c(CN)c(O)c1Cl.Cl | 3.3 | 1.4 | 2.7 |  |  |
| Cc1cc(Cl)c(O)c(CN)c1.Cl | 1.8 | 0.4 | 0.6 | 2.4 | Diuretic activity (Canis familiaris [7]): 100 |
| NCc1cc(Cl)ccc1O | 1.2 | 0.3 | 0.5 | 1.5 | Diuretic activity (Canis familiaris [5]): 250 |
| CCCc1cc(Cl)c(O)c(CN)c1.Cl | 3.3 | 1.4 | 2.7 |  | Diuretic activity (Canis familiaris [11]): > 900 |
| COc1cc(Cl)c(OC)c(CN)c1O.Cl |  |  |  |  | Diuretic activity (Canis familiaris [10]): 250 |
| NCc1c(O)ccc(Cl)c1Cl | 1.2 | 0.3 | 0.5 | 1.5 | Diuretic activity (Canis familiaris [5]): 250 |
| Cl.NCc1cc(Cl)cc(C(=O)O)c1O |  |  |  |  | Diuretic activity (Canis familiaris [5]): 250 |
| Cl.NCc1cc(I)cc(I)c1O | 2.4 | 0.5 | 1.4 | 2.9 | Diuretic activity (Canis familiaris [3]): 800 |
| Cl.NCc1cc(Cl)c(Cl)c(Cl)c1O | 3.3 | 1.4 | 2.7 |  | Diuretic activity (Canis familiaris [5]): 250 |
| CCc1c(Cl)c(C)c(Cl)c(O)c1CN.Cl | 1.2 | 0.3 | 0.5 | 1.5 | Diuretic activity (Canis familiaris [7]): 100 |
| COc1c(C)c(OC)c(CN)c(O)c1Cl |  |  |  |  | Diuretic activity (Canis familiaris [10]): 250 |
| Cl.NCc1cc(-c2ccccc2)cc(Cl)c1O |  |  |  |  | Diuretic activity (Canis familiaris [10]): 250 |
| CC(C)(C)c1cc(CN)c(O)c(C(F)(F)F)c1.Cl | 3.3 | 1.4 | 2.7 |  | Diuretic activity (Canis familiaris [3]): 800 |
| Cl.NCc1cc(Cl)cc(-c2ccccc2)c1O |  |  |  |  | Diuretic activity (Canis familiaris [5]): 250 |
